Measured values as given in paper PMC9220501 (Chemico-Biological Interactions, 2022).

Key:
Assay type in all cases: cell-based
malignant melanoma A375 = experiment: MTT cytotoxicity assay, A375; details: Homo sapiens, A-375, 72 h, read-out: IC50 A375
In short: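 A375 cells were kept in RPMI 1640 with 10% FBS, 2 mM L-glutamine, 25 mM HEPES and penicillin-streptomycin at 37 °C and 5% CO2. Cells were seeded at 3000 per well and allowed to adhere for 20 h. They were treated for 72 h, and survival was read by MTT. IC50 is the mean ± SD of three independent experiments.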

[1] = test system: chronic myelogenous leukemia K562 cells; experiment: MTT cytotoxicity assay, K562; details: Homo sapiens, K562, 72 h, read-out: IC50 K562
[2] = test system: colon adenocarcinoma LS174; experiment: MTT cytotoxicity assay, LS174; details: Homo sapiens, LS174, 72 h, read-out: IC50 LS174
lung fibroblasts MRC-5 = experiment: MTT cytotoxicity assay, normal MRC-5; details: Homo sapiens, MRC5, 72 h, read-out: IC50 MRC-5
[3] = test system: cervical adenocarcinoma HeLa; experiment: MTT cytotoxicity assay, HeLa; details: Homo sapiens, 72 h, read-out: IC50 HeLa
lung carcinoma A549 = experiment: MTT cytotoxicity assay, A549; details: Homo sapiens, A549, 72 h, read-out: IC50 A549

| SMILES | IC50 (malignant melanoma A375) | IC50 [1] | IC50 [2] | IC50 (lung fibroblasts MRC-5) | IC50 [3] | IC50 (lung carcinoma A549) |
| --- | --- | --- | --- | --- | --- | --- |
| COC(=O)C1=C(C)N(C)C(=S)NC1c1ccc(O)c(OC)c1 (centres unmarked) [4e, Methyl 1,2,3,4-tetrahydro-4-(4′-hydroxy-3′-methoxyphenyl)-1,6-dimethyl-2-thioxopyrimidine-5-carboxylate] | 176 ± 2.9 µM | 197 ± 0.54 µM | 196 ± 2.87 µM | 114 ± 2.36 µM | 157 ± 6.52 µM | – |
| COC(=O)C1=C(C)N(C)C(=S)NC1c1ccc(C(=O)O)cc1 (centres unmarked) [4d, 4-(5-(methoxycarbonyl)-1,2,3,4-tetrahydro-1,6-dimethyl-2-thioxopyrimidin-4-yl)benzoic acid] | 199.6 ± 0.59 µM | 195 ± 7.62 µM | > 200 µM | 169 ± 8.98 µM | 139 ± 7.64 µM | – |
| COC(=O)C1=C(C)N(C)C(=S)NC1c1ccc([N+](=O)[O-])cc1 (centres unmarked) [4c, Methyl 4-(4′-nitrophenyl)-1,2,3,4-tetrahydro-1,6-dimethyl-2-thioxopyrimidine-5-carboxylate] | 158 ± 7.84 µM | 193 ± 3.75 µM | 185 ± 5.5 µM | 88.9 ± 6.31 µM | 122 ± 12.8 µM | – |
| COC(=O)C1=C(C)N(C)C(=S)NC1c1ccccc1 (centres unmarked) [4a, Methyl 1,2,3,4-tetrahydro-1,6-dimethyl-2-thioxo-4-phenylpyrimidine-5-carboxylate] | 123 ± 7.17 µM | 163 ± 4.62 µM | 170.5 ± 1.28 µM | 92.97 ± 0.59 µM | 128 ± 15.4 µM | – |
| COC(=O)C1=C(C)N(C)C(=S)NC1c1ccc(Cl)cc1 (centres unmarked) [4b, Methyl 4-(4′-chlorophenyl)-1,2,3,4-tetrahydro-1,6-dimethyl-2-thioxopyrimidine-5-carboxylate] | 102 ± 6.26 µM | 95.9 ± 1.85 µM | 153 ± 9.08 µM | 28.2 ± 0.32 µM | 81.8 ± 9.57 µM | 123 ± 6.05 µM |
